High-throughput results: PubChem BioAssay, Broad Institute
HIF act = HIF pathway transcriptional activation; U2OS HRE-luciferase reporter, luminescence; normalized: DMSO 0%, desferrioxamine 100%; AID 1910; activation, % at 7.5 µM (by protocol); 300,000 compounds, 0.32% hits;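 active = mean activation of at least 10% of the iron chelator positive control signal, with at least half of replicates also reaching 10%; inconclusive = mean and replicate majority disagree about reaching 10%; inactive = mean and most replicates under 10%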
T cruzi repl = T. cruzi replication inhibition | AID 1885 | T. cruzi beta-gal in NIH3T3, luminescence, 90 h | inhibition, % (concentration not given with the values) | 300,000 compounds, 1.4% hits;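 active = mean inhibition across valid replicates above about 55%, limit read from the data; inconclusive = mean below that limit but half or more replicates reach it; inactive = mean below it, under half of replicates reach it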;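 also: signal also drops with host cell toxicity which is not excluded here; higher percent means less beta-gal luminescence so fewer parasites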
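System: NIH/3T3 fibroblasts plus reporter T. cruzi. Medium: DMEM plus 2% FBS. Probe or stimulus: 5000 reporter trypomastigotes per well. Compound: single 50 nL compound addition per well in DMSO. Incubation: co-culture of at least 90 h after 3 h attachment. Detection: GalScreen β-gal luminescence, detergent lysis, 60 min. Evaluation: parasite load inhibition, %.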
Beta cell apopt = beta cell apoptosis inhibition; INS-1E cytokine-induced death, ATP luminescence, 48 h; percent of positive-control rescue, neutral wells zero; protection from apoptosis, % (test concentration not listed); 300,000 compounds, 0.8% hits;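 active = Every replicate reaches about 75%, or at least half do and their mean reaches it too, limit read from the data; inconclusive = At least half of replicates reach the limit but their mean does not; inactive = Under half of replicates reach the limit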;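 also: higher means more ATP so stronger rescue from cytokine killing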
PfHsp90 yeast 2 = growth inhibition of yeast expressing Plasmodium Hsp90. inhibition, % at 9.4 µM. S. cerevisiae expressing PfHsp90, BacTiter-Glo ATP, 48 h; yeast lacking PDR1 and PDR3 efflux regulators. AID 504621. 310,000 compounds, 0.32% hits;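 active = every replicate shows inhibition above about 80%, whatever the replicate mean, limit read from the data; inconclusive = mean inhibition reaches the set limit but some replicate falls short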
SKKanGAS inh = SKKanGAS growth inhibition; S. pyogenes SKKanGAS, kanamycin growth, BacTiter-Glo, 6 h; inhibition, % at 7.5 µM; 300,000 compounds, 1.3% hits; AID 1662;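 active = mean replicate score, as percent of positive control median, at least 50; inconclusive = mean below 50 but one replicate at or above 50; inactive = mean and every replicate below 50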;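 also: strain carries kanamycin resistance gene driven by streptokinase promoter and grows in 40 µg/ml kanamycin; loss of luminescence reflects streptokinase promoter inhibition or plain growth inhibition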
CSC inhib = cancer stem cell inhibition | AID 2717 | cancer stem cell-like cells viability, luminescence | 300,000 compounds, 1.1% hits | inhibition, % at 7.5 µM; in the data active = inhibition above about 75%; inconclusive = no clear call, values can overlap the other calls; tested in HMLE shEcad cells
Numbers stand for hits; 0 = inactive; ? = inconclusive; - = not tested or not shown; + = active, no number. The list is not random: actives were taken first. Their share in the collection is about 3.6%.

SMILES	HIF act	T cruzi repl	Beta cell apopt	PfHsp90 yeast 2	SKKanGAS inh	CSC inhib
Cc1ccc(C(=O)/C=C\C(=O)c2ccc(C)cc2)cc1	0	71	0	0	56	0
Nc1c(S(=O)(=O)c2ccccc2)c2nc3ccccc3nc2n1/N=C/c1cccc(O)c1	0	0	0	0	56	104
O=C(/C=C/c1ccccc1)Nc1cccc(C(=O)N2CCCC2)c1	-	-	-	0	-	-
O=C(NCc1ccccc1)C(c1ccc(F)cc1)N(C(=O)c1csnn1)C1CCCC1 (centres undefined)	0	0	0	0	0	0
COc1ccc(C=NN=C2c3ccccc3-c3ccccc32)cc1OC	-	-	-	0	-	-
CN(C)c1ccc(-c2ccc([C@H]3[C@@H]4C=CCC[C@@]4(C)C(=O)N3Cc3ccccc3)c(F)c2)cc1	0	0	0	0	0	0
Cc1sc2ncnc(N/N=C/c3ccccc3O)c2c1C	0	0	85	101	94	105
COC(=O)c1ccc(/C=C/c2c(-c3ccc(OC)cc3)oc3ccc(N4CCOCC4)cc23)cc1	0	0	0	0	0	109.0
CCOc1ccc(S(=O)(=O)NC(C)(C)C)cc1-c1nc2c(C(C)(C)C)nn(C)c2c(=O)[nH]1	-	67	-	0	0	-
Cc1cc(C)n2nc(CCCO)nc2n1	0	0	0	0	0	0
CC(C)=CCC/C(C)=C/CNC(=O)C[C@H]1C[C@H](C(=O)N(C(C)C)C(C)C)[C@@]2(C)c3[nH]c4cc(CCC(=O)N(C)C)ccc4c3CCN2C1=O	-	-	-	0	-	-
Cc1ccc(SCc2c(-c3ccccc3)nn(C)c2Cl)cc1	0	0	0	0	0	0
O=S(=O)(CC(CN1CCCCC1)N1CCCCC1)c1ccc2ccccc2c1 (centres undefined)	0	70.6	-	0	0	-
CCCOc1cc(N(CC)CC)ccc1/C=C(/C#N)c1nc2ccc(C)cc2[nH]1	0	64	0	0	61	0
COc1cccc(/C=N/NC(=O)CN2CC(c3ccccc3)CC2=O)c1O (centres undefined)	0	0	77	0	0	0
CC(C)(CN1CCc2ccccc2C1)NS(=O)(=O)c1ccc(Cl)cc1	0	0	0	0	0	0
CCOc1ccccc1NC(=O)c1cnc(NS(=O)(=O)c2ccccc2)nc1	0	0	0	0	0	-
COc1ccc(C(Nc2cc(C)ccn2)c2ccc3ccc(C)nc3c2O)cc1 (centres undefined)	0	59	0	0	61	0
O=C(CC(c1ccco1)C1CCCCC1=O)c1ccccc1 (centres undefined)	0	0	0	0	0	0
CCCC(O)(c1ccc(OC)cc1)C(CN1CCOCC1)c1ccc(Cl)cc1 (centres undefined)	0	0	0	0	0	0
CN(C(=O)c1cccc(NC(=O)Cc2ccc(NC(=O)C3CCCN(C(=O)C4CCC4)C3)cc2)c1)C1CCCC1 (centres undefined)	-	-	-	0	-	-
Cc1sc2ncnc(N3CCC(C(=O)N4CC(C)SC4=Nc4ccc(Cl)cc4)CC3)c2c1C (centres undefined)	-	-	-	0	-	-
Cn1c(NC2CCCCC2)cc(=O)n(C)c1=O	0	0	0	0	0	0
CCCc1cc(=O)[nH]c2nnc(SCC(=O)NCc3ccc4c(c3)OCO4)n12	0	0	0	-	0	0
S=c1nc2[nH]c3ccccc3c2n[nH]1	-	-	-	0	-	-
SMILES	HIF act	T cruzi repl	Beta cell apopt	PfHsp90 yeast 2	SKKanGAS inh	CSC inhib
CN1CCN(Cc2ccc(Sc3ccc(Cl)cc3)c([N+](=O)[O-])c2)CC1	0	66	0	0	0	86
Cc1cc(-c2ccccc2)n(-c2cc(N/N=C/c3ccccc3O)ncn2)n1	-	-	77	0	-	105
Nc1ccc(-c2nc3nc(N)nc(N)c3nc2-c2ccc(N)cc2)cc1	0	0	0	0	62	0
CC(C)CCNCC(O)CON=C1c2ccccc2-c2ccccc21 (centres undefined)	0	0	0	0	0	0
CCCCCCCCC[n+]1cccc2c3ccccc3ccc21	0	59	111	0	0	0
COc1cccc(C2c3cc4c(cc3OC(NNC(N)=O)C2C)OCO4)c1O (centres undefined)	-	-	-	0	-	-
COc1ccccc1C(C)Nc1nc(-c2cccnc2)nc2ccccc12 (centres undefined)	0	0	0	0	0	0
CC1=NN(c2ccccc2)C(=O)/C1=C/C=C/c1ccccc1	0	0	-	0	0	84
CC(=O)c1cccc(CN2CCCC(CCC(=O)NCc3ccc(F)c(F)c3)C2)c1 (centres undefined)	0	76	0	0	0	0
CCOC(=O)c1sc2nc3c(SCC(=O)O)cc(C(=O)c4cc(F)ccc4O)cn3c(=O)c2c1C	0	0	0	0	74	0
CCOc1ccc(C(=O)NCC2OCCc3ccccc32)cc1 (centres undefined)	0	0	0	0	0	0
Cc1cccc(Nc2nc(-c3ccncc3)cs2)c1	0	61	0	0	0	0
O=c1cc(CSc2nc(NCc3ccc(Cl)cc3)c3ccccc3n2)nc2ccc(Cl)cn12	-	-	-	0	-	-
CC(C)CCN1CCC(n2nccc2NC(=O)c2ccc3c(c2)OCO3)CC1	0	0	0	0	0	0
COc1ccc(C(=O)NC(CCSC)C(=O)NCc2nnc3ccccn23)cc1 (centres undefined)	-	-	-	0	-	-
COc1cccc(/C=N/NC(=O)c2ccc(-c3ccccc3)cc2)c1O	47	0	107	-	0	?
CC1(C)N=C(N)N=C(N)N1c1ccccc1	0	0	0	0	105	0
CCOc1cccc(/C=N/NC(=O)c2ccc3c(c2)OCCO3)c1O	12	0	92	0	95	0
Cc1cccc(N2C(=O)C3CCCN3C2=S)c1C (centres undefined)	-	-	0	0	-	-
Cc1ccc(NC(=S)N2CCN(CCN3C(=O)c4cccc5cccc(c45)C3=O)CC2)cc1	0	73.7	0	0	0	0
Oc1ccccc1C(Nc1nccs1)c1ccc2cccnc2c1O (centres undefined)	21	63	87	0	75	138
O=[N+]([O-])c1cc(C(F)(F)F)ccc1NCCCCNS(=O)(=O)c1ccc(Cl)cc1	0	0	88	0	0	-
Cc1cccc(-c2nc3ccccc3c(=O)[nH]2)c1	0	0	0	0	0	0
Cc1ccc(S(=O)(=O)N(C)CC(O)Cn2c3ccccc3c3ccccc32)cc1 (centres undefined)	0	0	0	0	0	0
c1ccc(-c2noc(-c3ccc4c(c3)OCO4)n2)nc1	0	0	0	0	76	95
SMILES	HIF act	T cruzi repl	Beta cell apopt	PfHsp90 yeast 2	SKKanGAS inh	CSC inhib
C=CCN(c1ccccc1C(=O)O)S(=O)(=O)c1ccc(C)cc1	0	0	0	0	0	0
O=[N+]([O-])c1ccc(NC(=S)NCCc2ccc(Cl)cc2)cc1	0	0	87	108	98	196
O=S(=O)(NCC(c1cccnc1)N1CCN(c2ccc(F)cc2)CC1)c1cc(F)ccc1F (centres undefined)	0	58.0	0	0	0	0
CC(=O)N1N=C(c2cccc([N+](=O)[O-])c2)OC1c1ccc(Br)cc1 (centres undefined)	0	0	0	0	0	0
C=CCn1c(CNc2ccc(C)cc2)nnc1SCC(=O)N/N=C/c1ccc(O)cc1O	0	0	0	0	0	106
COc1ccccc1/C=C(/CC(=O)NCc1ccc2c(c1)OCO2)c1nc2ccccc2s1	0	54.6	0	0	0	0
O=C(Sc1ccc(Cl)cc1)c1cccc(Cn2cc(C(F)(F)F)ccc2=O)c1	0	0	0	0	0	0
Cc1ccc(S(=O)(=O)CC(CN2CCCCC2)N2CCCCC2)cc1 (centres undefined)	0	0	-	0	0	-
Cn1c(=O)c2c(nc(Cl)n2CC(=O)N2CCCCC2)n(C)c1=O	0	0	0	0	0	0
